Bioassay records from PubChem BioAssay.
Compounds with a hit are over-represented: about 1.8% of the library has one in this group of screens.
NPY1 pot ag = potentiators or agonists of human neuropeptide Y receptor Y1; AID 1304; NPY-Y1 expressing cells, potentiator/agonist activation; hit rate 0.37% among 220,000; activation, % at 3.6 µM; P25929; in the data active means activation above about 33%, passing the limit was not always enough;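 further: cells stimulated with NPY at EC10 then isoproterenol at EC100; 0% = low agonist plus stimulus and 100% = saturating agonist plus stimulus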
NPY-Y1 antag = NPY-Y1 (human) receptor antagonism. P25929. HEK293-CNG Y1 cells, membrane potential fluorescence; NPY at EC95, then isoproterenol. inhibition, % at 3.6 µM. hit rate 1% among 200,000;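 active means inhibition above the campaign mean inhibition of all tested compounds plus 3 SD, cut at about 20% in these data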;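 further: 0% = DMSO wells given NPY plus isoproterenol and 100% = isoproterenol alone without NPY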
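Assay system: HEK293 Y1/CNG channel cell line; Doses: single compound dose of 3.6 µM, 0.4% DMSO; Timing: dye 3 h, compound 60 min room temperature, stimulation 45 min; Technique: Membrane-potential fluorescent dye readout; Measure: % inhibition of NPY effect.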
NPY2 pot ag = human NPY-Y2 potentiation or agonism, primary screen | cells expressing NPY-Y2, potentiator/agonist read-out | hit rate 0.45% among 220,000 | activation, % at 3.6 µM | P49146; in the data active means activation above about 27%;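 further: cells stimulated with NPY near EC25 plus isoproterenol at EC100; 0% = vehicle plus submaximal agonist and 100% = vehicle plus saturating agonist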
Target sequence (P49146 whole entry, looked up): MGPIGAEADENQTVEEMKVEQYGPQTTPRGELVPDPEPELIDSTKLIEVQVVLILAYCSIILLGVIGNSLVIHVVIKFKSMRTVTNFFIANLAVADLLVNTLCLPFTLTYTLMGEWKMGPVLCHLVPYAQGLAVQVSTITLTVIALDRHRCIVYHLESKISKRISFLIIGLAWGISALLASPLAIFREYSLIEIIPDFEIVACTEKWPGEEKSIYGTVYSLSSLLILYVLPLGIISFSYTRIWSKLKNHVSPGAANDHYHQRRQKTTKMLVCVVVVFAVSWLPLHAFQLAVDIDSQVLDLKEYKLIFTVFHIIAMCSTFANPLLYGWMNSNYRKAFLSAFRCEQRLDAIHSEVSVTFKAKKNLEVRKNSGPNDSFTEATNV
NPY-Y2 antag = NPY-Y2 (human) receptor antagonism. P49146. NPY-Y2 expressing cells, antagonist mode. inhibition, % at 2.7 µM. hit rate 0.99% among 140,000; in the data active means inhibition above about 17%;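 further: 0% = vehicle with agonist challenge and 100% = reference antagonist with challenge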
An asterisk follows results filed as active; . = no result shown.

SMILES | NPY1 pot ag | NPY-Y1 antag | NPY2 pot ag | NPY-Y2 antag
O=S(=O)(NCc1ccc2c(c1)OCO2)c1ccc2oc3ccccc3c2c1 | -67 | 21* | -35 | 19*
COc1ccccc1NC(=O)c1cc2cc(Br)ccc2cc1O | 96* | . | 86* | .
CC1CC(C)CN(c2oc(-c3ccco3)nc2C#N)C1 (stereo not given) | -33 | 24* | 3 | 27*
O=C(Nc1ccon1)c1ccc(S(=O)(=O)N2CCOCC2)cc1 | -5 | 4 | -14 | .
O=C(NNc1c(Cl)cccc1Cl)c1ccno1 | 22 | . | 10 | .
CC1CCC(NC(=O)CN2C(=O)C3CCCN3c3ncc(Cl)cc32)CC1 (stereo not given) | -18 | 29* | -11 | 6
COc1ccc(N2CCN(C(=O)c3cc4c(s3)-c3ccccc3S(=O)(=O)C4)CC2)cc1 | 81* | . | 67* | .
CC(=O)NCCn1c(SCc2ccccc2F)nc2ccccc2c1=O | 77* | -6 | 102* | 2
Cc1nn(-c2ccccc2)c(N)c1N=Nc1cccnc1 | -4 | -2 | -1 | .
O=C(OCC1CC(c2ccccc2Cl)=NO1)c1ccc(Br)cc1 (stereo not given) | 8 | -1 | -8 | 10
c1ccc(CN2CCC(Nc3nc(-c4cccs4)nc4ccccc34)CC2)cc1 | 4 | 21* | 29 | .
CCCN(CCC)CC(O)CN1C(=O)N(CN2C(=O)N(CC(O)CN(CCC)CCC)C(=O)C2(C)C)C(C)(C)C1=O (stereo not given) | 16 | 6 | 6 | .
COc1cccc(OCC(O)CN2CCC(CN3C(=O)c4cccc5cccc(c45)C3=O)CC2)c1 (stereo not given) | 52* | 3 | 43* | .
CC1CCN(c2c(NCC3CCC(C(=O)NCCCc4ccccc4)CC3)c(=O)c2=O)CC1 (stereo not given) | -1 | . | -2 | .
O=C(c1ccccc1)N1CCN(C(=O)c2ccncc2)CC1 | -3 | -5 | 0 | 2
CCCn1c(SCC(=O)NCCc2ccccc2)nnc1C(C)C | -2 | . | -18 | .
O=C(Nc1cccc(Cl)c1)Nc1cccc(Cl)c1 | 9 | -3 | 20 | 1
Cn1cnnc1SCCOc1ccc(Cl)cc1 | 20 | 1 | -14 | .
CCC(C)(C)NC(=O)C(c1ccc(C)o1)N(Cc1cccs1)C(=O)Cn1nnc2ccccc21 (stereo not given) | -131 | 70* | -36 | 50*
COc1ccccc1NC(=O)c1ccccc1C(=O)O | 7 | -4 | -18 | .
N#CCc1ccc(NC(=O)Nc2cccc(Cl)c2)cc1 | 37* | -18 | 20 | -3
Cc1[nH]nc(-c2ccc(O)cc2O)c1-c1ccc(Cl)cc1 | 21 | -12 | 48* | -1
COc1ccc2c(c1)c(=O)c(Br)c(C)n2Cc1ccccc1 | -10 | 2 | -7 | 25*
NC1=NC(c2ccccc2)N=C(Nc2ccccc2)N1 (stereo not given) | -7 | . | 0 | .
COc1ccccc1CC(=O)N1CCN(c2cccc(C(F)(F)F)c2)CC1 | 8 | 5 | 1 | 11
SMILES | NPY1 pot ag | NPY-Y1 antag | NPY2 pot ag | NPY-Y2 antag
CN(c1cccc(Cl)c1)S(=O)(=O)c1cccc(C(=O)Nc2nc3ccccc3[nH]2)c1 | -64 | 30* | -10 | 27*
CCCn1c2c(c(=N)c3c1CCC3)CCC2 | -14 | . | -24 | .
N#Cc1ccc(Cl)cc1NC(=O)CSc1nc2nc(-c3cccs3)cc(C(F)(F)F)c2c(=O)[nH]1 | -3 | . | 4 | .
Fc1ccc(-c2nnn(Cc3nc4ccccc4s3)n2)cc1 | -43 | 7 | -21 | 11
COC(=O)C(=N/Nc1ccccc1C(=O)OC)/C(C)=N/O | -25 | . | -1 | .
c1ccc(Nc2c3c(nc4ccccc24)CCC3)cc1 | -41 | 20* | -37 | .
CCOC(=O)CN(C(=O)CSc1nnc(COc2ccc(OC)cc2)n1C)c1ccccc1 | 112* | -14 | 103* | 0
O=C(Cn1cc(C(F)(F)F)cc(Cl)c1=O)Nc1cc(S(=O)(=O)N2CCOCC2)ccc1Cl | 8 | 7 | -6 | 2
CCOC(=O)c1ccc(N2CCOCC2)c(NC(=O)c2c(-c3ccccc3)noc2C)c1 | -25 | . | -23 | .
CC(=O)N1CCN(c2ccccc2NC(=O)Cc2ccc(Cl)cc2)CC1 | -5 | 4 | -2 | .
COc1ccc2c(c1)C(C)CC(C)(C)N2C(=O)CSc1nc2ccccc2s1 (stereo not given) | -26 | 35* | -5 | 29*
CCC(c1nnnn1Cc1ccco1)N1CCN(c2cc(Cl)ccc2C)CC1 (stereo not given) | -28 | 27* | -12 | 28*
Cc1ccc(C)c(N(CC(=O)NC2CCCC2)C(=O)c2oc(C(C)(C)C)cc2C)c1 | -3 | 27* | 0 | 20*
COc1cccc(OC)c1OCCNC(C)(C)C | 4 | 4 | 1 | 0
Cc1nc2c3cc(F)ccc3n(Cc3ccc(F)cc3)c2s1 | -35 | 27* | -10 | 18*
CCOC(=O)c1cc(-c2ccccc2)nc2c1c(C)nn2-c1ccccn1 | -68 | 49* | -24 | 60*
CCOC(=O)c1cc(-c2ccc(Cl)cc2)nc2c1c(C)nn2CCC#N | -74 | 25* | -31 | 33*
CCNc1ccc(C(=O)OCC(=O)N(Cc2ccccc2)C(C)(C)C)cc1[N+](=O)[O-] | 24 | 5 | 2 | 0
O=C(CSc1nnc(-c2cccnc2)n1-c1ccc(SC(F)F)cc1)N1CCCc2ccccc21 | 6 | 3 | 9 | 19*
CCCN(CCC)CCOc1cc(C)ccc1C(C)C | -16 | 28* | -6 | 27*
C=CCNC(=S)Nc1c(N)n(C)c(=O)n(C)c1=O | 15 | . | 0 | .
Cn1cc(CN2CCC(C(O)c3cccs3)CC2)c(-c2ccccc2F)n1 (stereo not given) | 0 | . | -14 | .
CCCCn1cnc2c(c(-c3ccccc3)c(-c3ccccc3)n2Cc2ccco2)c1=N | 52* | . | 52* | .
Cc1c(-n2c(-c3ccccc3)nc3ccccc3c2=O)c(=O)n(-c2ccccc2)n1C | -11 | 0 | -4 | .
Cc1ccc(NC(=O)C2(N(C(=O)Cn3nnnc3N)c3ccc(C)cc3)CCCCC2)cc1 | 41* | -6 | 34* | 1
CCCOCCOC(=O)c1[nH]c2c(c1C)C(=O)CC(c1cc(OC)ccc1OC)C2 (stereo not given) | -33 | 35* | -3 | 31*
O=C(CNC1CCCCCC1)Nc1ccc(N2CCCC2)cc1 | 17 | -5 | -10 | 6
COc1cc2c(cc1NC(=O)CSc1nnc(Cc3cccs3)n1Cc1ccco1)oc1ccccc12 | -23 | -4 | 6 | 0
CCCCC[n+]1cccc2c3ccccc3ccc21 | 0 | 7 | 21 | .
COc1ccc(NC(=O)Nc2nc(C)cc(C)n2)c(OC)c1 | 5 | . | -4 | .
